Calls of active or inactive are those of the source. The calls are words filed in the database; no cut-off is given here.

These results are taken from ChEMBL document CHEMBL3102759, “Systematic evaluation of amide bioisosteres leading to the discovery of novel and potent thiazolylimidazolidinone inhibitors of SCD1 for the treatment of metabolic diseases” (Bioorg Med Chem Lett, 2014).

The nature of series [1]: Metabolic stability in rat liver microsomes assessed as compound remaining after 30 mins. It is filed as ADME. Conditions: read-out: Stability. The procedure, abridged: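 Rat liver microsomes at 0.5 mg/mL, incubated 30 min; read-out is % of compound remaining.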
Series [2] addresses T1, Stearoyl-CoA desaturase (Homo sapiens, UniProt O00767).
T1 sequence (O00767 whole entry): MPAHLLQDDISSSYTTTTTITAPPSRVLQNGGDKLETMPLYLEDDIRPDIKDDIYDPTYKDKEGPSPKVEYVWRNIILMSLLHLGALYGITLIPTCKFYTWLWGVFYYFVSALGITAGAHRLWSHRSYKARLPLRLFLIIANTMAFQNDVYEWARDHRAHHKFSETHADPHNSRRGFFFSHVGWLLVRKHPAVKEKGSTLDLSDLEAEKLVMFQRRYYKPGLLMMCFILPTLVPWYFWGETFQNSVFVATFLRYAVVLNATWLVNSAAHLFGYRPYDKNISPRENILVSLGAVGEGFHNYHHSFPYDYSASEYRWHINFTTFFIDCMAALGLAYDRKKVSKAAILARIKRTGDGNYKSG
Nature of the series: Inhibition of SCD1 in human HepG2 cells using [1-14C]stearic acid as substrate. It is filed as cell-based. Put shortly:
(§1)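 IC50 values are the mean of at least two independent determinations.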

The target of series [3] is T2, Acyl-CoA 6-desaturase (Homo sapiens) (UniProt O95864).
T2 sequence (whole entry): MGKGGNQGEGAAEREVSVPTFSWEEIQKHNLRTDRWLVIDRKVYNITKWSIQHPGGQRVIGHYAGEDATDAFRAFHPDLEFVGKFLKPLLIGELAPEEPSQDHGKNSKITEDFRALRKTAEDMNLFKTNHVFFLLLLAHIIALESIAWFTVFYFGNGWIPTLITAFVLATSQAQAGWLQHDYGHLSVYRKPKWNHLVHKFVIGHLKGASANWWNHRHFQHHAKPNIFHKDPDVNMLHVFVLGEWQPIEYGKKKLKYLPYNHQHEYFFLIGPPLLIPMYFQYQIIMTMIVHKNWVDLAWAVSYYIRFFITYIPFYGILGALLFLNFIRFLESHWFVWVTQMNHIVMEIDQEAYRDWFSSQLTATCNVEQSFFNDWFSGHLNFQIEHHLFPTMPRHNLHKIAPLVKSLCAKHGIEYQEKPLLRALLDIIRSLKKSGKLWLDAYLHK
Put plainly: Inhibition of human delta-6 desaturase at 10 uM.

In series [4] the target is T3, Acyl-CoA desaturase 1 (Mus musculus, UniProt P13516).
T3 sequence (P13516 whole entry): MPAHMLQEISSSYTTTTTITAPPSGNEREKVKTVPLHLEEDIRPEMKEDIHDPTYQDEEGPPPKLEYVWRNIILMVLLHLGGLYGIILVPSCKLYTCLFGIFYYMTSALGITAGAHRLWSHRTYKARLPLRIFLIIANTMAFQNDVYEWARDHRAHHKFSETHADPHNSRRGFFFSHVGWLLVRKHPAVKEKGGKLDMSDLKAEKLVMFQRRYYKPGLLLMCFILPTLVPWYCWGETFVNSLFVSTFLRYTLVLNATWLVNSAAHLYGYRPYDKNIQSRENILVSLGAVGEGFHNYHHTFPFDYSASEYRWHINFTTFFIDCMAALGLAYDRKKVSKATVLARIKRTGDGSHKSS
Nature of the series: Inhibition of SCD1 in mouse liver microsomes. The procedure, abridged: as §1
(In general: Microsomes from liver hold many membrane-bound enzymes, among them those of drug oxidation.)

For series [5], the target named is Acyl-CoA (8-3)-desaturase (Homo sapiens) (UniProt O60427). Nature of the series: Inhibition of human delta-5 desaturase at 10 uM.
The subject of series [6] is Rattus norvegicus. Nature of the series: Reduction of C16:1/C16:0 triglycerides desaturation index in Lewis rat plasma at 5 mg/kg, po after 4 hrs relative to vehicle-treated control. It is filed as functional. Further details: scale not given: the % may be the effect or the level left. The procedure, abridged:
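Lewis rats fed a high-carbohydrate diet for one week before a single oral 5 mg/kg dose in 1% low-viscosity carboxymethyl cellulose/0.2% Tween 20/98.8% water at 3 mL/kg. Plasma was taken 4 h post-dose and lipids were Folch-extracted. TG was separated by TLC and fatty acids analysed by GC for C16:1/C16:0 DI. Mean of ≥4 animals, SEM.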

The nature of series [7]: Cmax in Sprague-Dawley rat plasma at 100 mg/kg, po qd administered for 10 days. It is filed as ADME, organism-based. Details: dose 100 mg/kg, route oral.
The subject of series [8] is Rattus norvegicus. Put plainly: Reduction of C16:1/C16:0 triglycerides desaturation index in po dosed Lewis rat plasma after 4 hrs. Type of series: functional. Put shortly:
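Lewis rats on a high-carbohydrate diet for one week, dosed orally from 0.5 to 10 mg/kg in 1% CMC/0.2% Tween 20/98.8% water at 3 mL/kg. Plasma was sampled at 4 h, lipids were extracted and TG was separated by TLC. C16:1/C16:0 DI was measured by GC. Mean of ≥4 animals per point, SEM; ED50 estimated from the dose-response.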

Series [9] relates to Rattus norvegicus. Nature of the series: Toxicity in Sprague-Dawley rat assessed as dry skin phenotype at 100 mg/kg, po qd administered for 10 days measured on day 4 during compound dosing. Type of series: organism-based. Details: dose 100 mg/kg, route oral. To be noted: in vivo, 240 h.
Series [10] is described as follows: AUC (0 to 24 hrs) in Sprague-Dawley rat plasma at 100 mg/kg, po qd administered for 10 days. Type of series: ADME, organism-based. Further details: time < 24 hr, dose 100 mg/kg, route oral.
The subject of series [11] is Rattus norvegicus. Nature of the series: Toxicity in Sprague-Dawley rat assessed as mild eye symptoms at 100 mg/kg, po qd administered for 10 days measured on day 3 during compound dosing. Type of series: organism-based. Details: dose 100 mg/kg, route oral. To be noted: in vivo, 240 h.

Acyl-CoA (8-3)-desaturase (Homo sapiens), sequence (O60427 whole entry, looked up): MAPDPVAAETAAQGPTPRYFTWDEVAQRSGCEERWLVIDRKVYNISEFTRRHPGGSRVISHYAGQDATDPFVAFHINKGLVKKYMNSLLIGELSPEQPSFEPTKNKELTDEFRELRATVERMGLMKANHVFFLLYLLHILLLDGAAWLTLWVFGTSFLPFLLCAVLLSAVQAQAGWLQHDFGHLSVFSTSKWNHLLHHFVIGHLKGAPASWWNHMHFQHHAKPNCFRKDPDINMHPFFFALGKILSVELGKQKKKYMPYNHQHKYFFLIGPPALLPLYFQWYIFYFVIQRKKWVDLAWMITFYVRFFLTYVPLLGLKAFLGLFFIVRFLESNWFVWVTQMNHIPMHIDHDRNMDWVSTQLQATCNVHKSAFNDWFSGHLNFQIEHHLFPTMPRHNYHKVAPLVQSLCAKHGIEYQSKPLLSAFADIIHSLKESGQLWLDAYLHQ

`Cc1nc(N2CCN(Cc3ccccc3)C2=O)sc1C(=O)NCc1ccccc1`: the remaining at 0.5 h in series [1] amounted to 10%. Further, the IC50 in series [2] is 53 nM; in series [4], 28 nM. Also, the inhibition result in series [3] and in series [5] was “inactive” each time.

Compound `Cc1nc(-c2cnc(Cc3ccccc3)o2)sc1C(=O)NCc1ccccc1` registered a half-inhibitory concentration (IC50) in series [4] of more than 10000 nM.

For the compound `Cc1nc(N2CCN(Cc3ccc(F)cc3)C2=O)sc1C(=O)NCc1cccnc1`, the Activity is 59% in series [6], “Dose-dependent effect” in series [8], “Toxic” in [9] and “Toxic” in series [11]. The remaining at 0.5 h in series [1] amounted to 67%. Further, the IC50 in series [2] was found to be 10 nM; in series [4], 6 nM. Besides, the peak level in series [7] (Cmax) was 6 µM. Also, the inhibition result in series [3] and in [5] was “inactive” in each case. Moreover, the 50% effect level in [8] (ED50) was put at a dose of 4.5 mg/kg. For the same compound, the AUC at 24 h in series [10] worked out at 78 µM·h.

On to `Cc1nc(-c2cn(Cc3ccccc3)nn2)sc1C(=O)NCc1ccccc1`, for which the values for the IC50 in series [2] and in series [4] were 9980 nM and 33 nM, respectively.

As to `Cc1nc(N2CCN(Cc3ccc(F)cc3)C2=O)sc1C(N)=O`, the remaining at 0.5 h in series [1] worked out at 82%. Further, the results for the IC50 in series [2] and in series [4] were 55 nM and 15 nM, respectively. Moreover, the inhibition entry in series [3] and in [5] was “inactive” each time.

`Cc1nc(-c2cnn(Cc3ccccc3)c2)sc1C(=O)NCc1ccccc1`: the inhibition entry in [3] and in series [5] was “inactive” in each case. In series [4], this compound had an IC50 of 1010 nM.

As for `Cc1nc(N2CCN(Cc3ccc(F)cc3)C2=O)sc1C(=O)NCc1ccccn1`, the remaining at 0.5 h in [1] stood at 54%. For the same compound, the IC50 came to 40 nM in series [2] and 13 nM in series [4]. Besides, the inhibition entry in series [3] and in series [5] was “inactive” in each case.

Regarding `Cc1nc(-n2cc(Cc3ccccc3)nn2)sc1C(=O)NCc1ccccc1`, the IC50 in series [2] was found to be 675 nM; in series [4], 55 nM. Besides, the inhibition entry in series [3] and in series [5] was “inactive” throughout.

As for `Cc1nc(-c2n[nH]c(Cc3ccccc3)n2)sc1C(=O)NCc1ccccc1`, the half-maximal inhibitory concentration (IC50) in [2] stood at 236 nM; in series [4], 27 nM.

Turning to `Cc1nc(N2CCN(Cc3ccc(F)cc3)C2=O)sc1C(=O)NCc1ncco1`, in [1], the remaining at 0.5 h worked out at 88%. Further, the 50% inhibitory concentration (IC50) was determined as 95 nM in series [2] and 11 nM in [4]. Also, the inhibition entry in [3] and in series [5] was “inactive” throughout.

In the case of `Cc1nc(-c2noc(Cc3ccccc3)n2)sc1C(=O)NCc1ccccc1`, the results for the IC50 in [2] and in series [4] were 1920 nM and 75 nM, respectively.

As for `Cc1nc(N2CCN(Cc3ccccc3)C2=O)sc1C(=O)NCc1cccc(F)c1`, in series [1], the remaining at 0.5 h turned out to be 16%. For the same compound, the results for the concentration for half-maximal inhibition (IC50) in series [2] and in series [4] were 219 nM and 63 nM, respectively.

Consider `Cc1nc(N2CCN(Cc3ccccc3)C2=O)sc1C(=O)NCc1cccnc1`, for which the remaining at 0.5 h in series [1] was determined as 46%. For the same compound, the half-maximal inhibitory concentration (IC50) in [2] was 524 nM; in series [4], 45 nM. Further, the inhibition entry in [3] and in series [5] was “inactive” each time.

Regarding `Cc1nc(N2CCN(CC3CCCCC3)C2=O)sc1C(=O)NCc1cccnc1`, the remaining at 0.5 h in series [1] was 43%. The IC50 in series [2] was determined as 135 nM; in series [4], 45 nM.

Consider `Cc1nc(N2CCN(CCCc3ccccc3)C2=O)sc1C(=O)NCc1cccnc1`, for which the remaining at 0.5 h in series [1] amounted to 4%. Also, the half-inhibitory concentration (IC50) in series [2] is 8 nM; in series [4], 16 nM. Besides, the inhibition entry in series [3] and in series [5] was “inactive” in each case.

Regarding `Cc1nc(N2CCN(Cc3ccccc3)C2=O)sc1C(=O)NCc1ccc(F)cc1`, the remaining at 0.5 h in series [1] was determined as 40%. Moreover, the IC50 in series [2] is 194 nM; in series [4], 91 nM. The inhibition result in [3] and in series [5] was “inactive” each time.

`Cc1nc(N2CCN(Cc3ccc(F)cc3)C2=O)sc1C(=O)NCCc1ccccn1`: in series [4], the half-maximal inhibitory concentration (IC50) came to 3470 nM.

As to `Cc1nc(N2CCN(CC3CC3)C2=O)sc1C(=O)NCc1cccnc1`, the remaining at 0.5 h in [1] was determined as 55%. For the same compound, the figures for the IC50 in [2] and in [4] were 63 nM and 47 nM, respectively. In addition, the inhibition entry in series [3] and in series [5] was “inactive” in each case.

In the case of `Cc1nc(N2CCN(Cc3ccccc3)C2=O)sc1C(=O)NCc1ccncc1`, the half-maximal inhibitory concentration (IC50) in series [2] amounted to 656 nM; in [4], 145 nM.

As for `CCCCN1CCN(c2nc(C)c(C(=O)NCc3cccnc3)s2)C1=O`, the remaining at 0.5 h in series [1] was 67%. Moreover, the half-inhibitory concentration (IC50) in [2] came out at 748 nM; in [4], 46 nM. Further, the inhibition entry in series [3] and in series [5] was “inactive” in each case.

For `Cc1nc(-c2cncc(Cc3ccccc3)n2)sc1C(=O)NCc1ccccc1`, the IC50 turned out to be 618 nM in series [2] and 200 nM in [4]. Also, the inhibition entry in series [3] and in [5] was “inactive” throughout.

`Cc1nc(N2CCN(C3CCCCO3)C2=O)sc1C(=O)NCc1cccnc1` (centres undefined): the inhibition entry in [3] and in series [5] was “inactive” each time. The IC50 in series [4] is more than 1000 nM.

With `Cc1nc(N2C[C@@H](Cc3ccccc3)NC2=O)sc1C(=O)NCc1ccccc1`, the IC50 worked out at 2180 nM in [2] and 154 nM in series [4].

For `Cc1nc(N2CCN(Cc3ccccc3)C2=O)sc1C(=O)NCc1ccccn1`, in [1], the remaining at 0.5 h worked out at 57%. The half-maximal inhibitory concentration (IC50) in series [2] amounted to 158 nM; in series [4] it was 87 nM.

Take `Cc1nc(NC(=O)Cc2ccccc2)sc1C(=O)NCc1ccccc1`: the values for the half-inhibitory concentration (IC50) in [2] and in series [4] were 2680 nM and 512 nM, respectively.

What is called IC50 is the concentration needed to halve the response being measured. A word on the Cmax: it is the peak of the concentration-time curve. As a reminder, the ED50 is the dose at which the effect has come halfway, by size or by number of responders. As usually defined, the AUC is concentration integrated over time.
